Shown are actives, neighbours in structure and some others; about 11% of the full set was active somewhere.
M1 antag: blocks the rat M1 muscarinic receptor response to acetylcholine | P08482 | CHO-M1 cells, Fluo-4 calcium, ACh EC80 antagonist mode; hits give low values | B-score at 10 µM | hit rate 3.4% among 64,000 | AID 628;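 active = calcium fluorescence response, raw or row-and-column corrected B-score, differing from the plate sample mean either way at a set confidence level, mostly lower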
Htt clearance: compounds clearing mutant huntingtin protein; HeLa Exon1htt(103Q)mCFP, aggregate imaging; zero = plate's median compound well; inhibition, % at 1.5 µM; hit rate 0.42% among 47,000;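 active = inhibition of aggregate fluorescence above about 70%, also judged a hit by eye on the cell image, limit read from the data, passing the limit was not always enough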;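 also: cells exposed to compound for three days before fixation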
SF-1 act: activates the human nuclear receptor SF-1; CHO-K1 Gal4-SF-1 LBD luciferase reporter; % increase over DMSO SF-1-specific signal; AID 522; Q13285; hit rate 1.9% among 65,000; activation, % at 10 µM;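 active = activation above the mean activation of all tested compounds plus 3 SD, cut at about 50% in these data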
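System: CHO-K1 cells with Gal4–hSF-1 LBD chimera plus Gal4-driven luciferase; quantity: 4,000 CHO-K1 cells per well; compound: one dose, 10 µM compound, 1% DMSO; times: 20 h compound treatment, 37 °C; measured by: SteadyLite luciferase luminescence; read-out: percent activation versus DMSO; benchmarks: DMSO and mock-transfected background; replicates: one test per compound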
M1 agonist: agonists of M1 muscarinic receptor; CHO-M1 cells, Fluo-4 calcium fluorescence, agonist mode; hits give high values; B-score at 10 µM; hit rate 3% among 64,000; AID 626;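 active = fluorescence rise, raw or as B-score row- and column-corrected plate score, outside the 99.7% band of its plate's samples, either direction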
D1 allo mod: allosteric modulators of human D1 dopamine receptor | P21728 | HEK293 D1, CRE-luciferase, dopamine EC30 potentiation; actives deviate in either direction | B-score at 10 µM | hit rate 5.9% among 58,000 | AID 641;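 active = luminescence count or its row- and column-corrected plate score outside the 99.7% band of the plate's sample wells, on either side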
RORA act: activates the human nuclear receptor RORA; P35398; CHO-K1 Gal4-RORA LBD luciferase reporter, luminescence; percent increase over mock-subtracted basal signal; activation, % at 10 µM; hit rate 1.5% among 65,000;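 active = activation above the mean of all tested compounds plus 3 SD, cut at about 49% in these data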;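 also: 0% = DMSO-treated RORA cells and 100% = added signal equal to DMSO minus mock-transfected cells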
Target sequence (P35398 whole entry, looked up, the tested form may be a part): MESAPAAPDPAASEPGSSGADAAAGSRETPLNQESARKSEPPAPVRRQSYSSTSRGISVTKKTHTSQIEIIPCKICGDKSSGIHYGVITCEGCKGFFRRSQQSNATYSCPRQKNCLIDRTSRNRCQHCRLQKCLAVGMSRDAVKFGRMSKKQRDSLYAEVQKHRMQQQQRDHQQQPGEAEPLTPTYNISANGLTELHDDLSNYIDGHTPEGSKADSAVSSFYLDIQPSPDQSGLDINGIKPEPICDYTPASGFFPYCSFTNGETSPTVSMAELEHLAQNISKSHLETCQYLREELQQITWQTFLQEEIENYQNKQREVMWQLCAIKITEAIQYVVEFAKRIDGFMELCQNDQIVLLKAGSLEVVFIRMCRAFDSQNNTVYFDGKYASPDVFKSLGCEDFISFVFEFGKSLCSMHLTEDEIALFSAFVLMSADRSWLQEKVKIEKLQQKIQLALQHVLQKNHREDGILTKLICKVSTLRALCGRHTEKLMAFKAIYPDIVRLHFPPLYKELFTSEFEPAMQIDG
Active calls of the source: *; . = no result shown.

SMILES	M1 antag	Htt clearance	SF-1 act	M1 agonist	D1 allo mod	RORA act
Cc1cc(C)n(-c2nc3ccccc3nc2N2CCN(C(=O)c3ccc(Cl)cc3)CC2)n1	-0.0142	-4.2	3.3	0.852	0.587	0.3
Cc1ccc(NC2=NC(=S)N(CC#N)C23CCCCC3)cc1	.	-13.7	.	.	.	.
COc1ccc(-c2nnc(SCC(=O)c3cc(C)n(Cc4cccs4)c3C)o2)cc1	0.938	15.3	-11.6	-0.628	-0.0521	7.1
CCOC(=O)c1cccc(NC(=O)c2cc3sccc3n2C)c1	0.00543	-4.1	55.2*	2.84	-0.79	36.0
Cc1ccc(-n2nc3ccc(N)cc3n2)cc1	-0.669	.	-15.1	-0.131	-4.44*	-30.2
CSc1cccc(-n2cc(-c3ccc4c(c3)OCO4)[nH]c2=O)c1	-0.0794	.	42.9	0.0379	0.415	40.0
CC1(c2ccc(OC(F)F)cc2)NC(=O)N(CC(=O)Nc2ccc3c(c2)OCO3)C1=O (centres undefined)	0.252	.	0.4	22.8*	0.801	-17.4
COc1ccccc1NC(=O)CN(Cc1ccccc1)S(C)(=O)=O	.	29.0	.	.	.	.
COc1cccc(OC)c1C(=O)Nc1cc(Cl)ccc1N1CCOCC1	0.0473	10.7	-17.2	0.0787	-0.0172	-11.9
N#Cc1c(N)nc(SCc2ccccn2)c(C#N)c1-c1cccs1	-0.0416	-41.7	-10.6	-0.0396	.	-12.9
O=c1cc(-c2ccccc2)[nH]c2nc3ccccc3n12	0.298	.	2.8	0.449	-6.49*	7.2
O=C(Nc1nnc(C2CCCCC2)s1)c1ccco1	0.551	51.9	70.3*	-1.55	0.0178	6.4
CCc1c(C)nc2cc(-c3ccc(OC)cc3)[nH]n2c1=O	-0.122	.	45.1	0.00349	.	57.8*
Cc1cc(C(=O)OCC(=O)Nc2ccc(F)cc2)c(C)o1	1.44	.	1.3	0.434	0.703	6.8
O=C(O)C(NC(=O)c1ccccc1)=C(Cl)Cl	.	-12.0	.	.	.	.
COc1ccc(-c2onc3ccc(Cl)cc23)cc1OC	0.265	57.3	13.4	1.74	12.8*	-17.8
CCn1c(=O)c(C(C)=O)nc2ccccc21	0.433	-53.4	-14.2	-0.255	1.02	-13.3
Cc1ccc(-c2nc(-c3ccccn3)no2)cc1	-0.591	-35.5	-92.2	0.363	-7.59*	-90.1
Nc1nc(Nc2ccccc2)nc2ccccc12	-0.806	31.5	30.4	0.0835	-5.55*	-10.7
C=CCn1c(C)cc(C(=O)COc2nncc3ccccc23)c1C	0.234	-43.3	38.9	-0.886	-0.576	79.6*
COc1ccc2c(c1[N+](=O)[O-])CCC/C2=N/OC(=O)c1cccc2ccccc12	.	7.5	.	.	.	.
O=C(Cc1cccs1)Nc1nnc(CCc2ccccc2)s1	0.297	-25.9	5.5	0.471	-0.171	-13.0
COC(=O)c1nn(-c2ccc(Cl)cc2)c(=O)cc1Sc1ccccn1	.	-21.5	.	.	.	.
CCOc1ccc(C2CC(c3ccccc3)Nc3nc(N)nn32)cc1 (centres undefined)	0.453	.	9.0	-0.036	.	-1.8
CCOc1ccc(N2Cc3ccccc3C2)cc1	-0.541	-10.5	62.5*	-0.288	.	51.1*
SMILES	M1 antag	Htt clearance	SF-1 act	M1 agonist	D1 allo mod	RORA act
CCOC(=O)COc1ccc2cc(C(=O)OCC)c(=O)oc2c1	0.116	-0.6	1.0	-0.32	0.326	-4.7
COc1cc(NC(=O)CC(C)C)ccc1NC(=O)c1ccco1	0.0544	.	44.1	-0.446	-1.16	79.8*
COc1cccc(C2=NOC(C(=O)NC3CCCCC3)C2)c1 (centres undefined)	-0.144	.	9.7	0.0219	-1.39	3.3
CN(Cc1ccccc1)Cc1c[nH]c2ccccc12	-0.129	.	-10.9	-0.000874	-4.5*	-2.9
CCSc1nnc2c(n1)[nH]c1c(C)cccc12	-0.318	.	40.5	-0.792	-0.76	63.9*
Cc1ccc(-c2nc(C#N)c(NCCc3ccccn3)o2)cc1	-0.28	-17.6	54.4*	-0.176	.	61.0*
COc1ccc(CCNS(=O)(=O)c2cccc(C(=O)O)c2)cc1OC	-0.015	-35.3	1.1	-0.576	0.559	7.2
CCOC(=O)CSc1nc2cc(OCC)ccc2cc1C#N	-0.242	.	2.1	-1.05	2.28	53.3*
Nc1nonc1-c1noc(N2CCCCC2)n1	0.183	.	53.5*	-0.118	-0.933	25.9
O=C(CSc1nc2ccccc2[nH]1)N1CCCCC1	0.661	-3.4	47.6	-0.0229	.	52.1*
